Reference: ChEMBL document CHEMBL1932990, “Synthesis and antifungal activity of 6,7-bis(arylthio)-quinazoline-5,8-diones and furo[2,3-f]quinazolin-5-ols” (2012)
≈ marks a conversion by molar mass, not a printed value.

Legend:
Assay type in all cases: functional
[1] = system: Candida albicans; assay: Antifungal activity against Candida albicans Berkout KCCM 50235 after 1 day by twofold broth dilution method; details: Berkout KCCM 50235, 24 h
How it was run: (§1)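 Two-fold broth dilution in modified Sabouraud dextrose broth. Inoculum about 1 × 10⁵ cells/mL. Test agents at final concentrations from 0.2 to 50.0. Incubated at 37 °C, and MIC read after 1 day. Fluconazole and 5-fluorocytosine served as standard agents.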

[2] = system: Candida tropicalis; assay: Antifungal activity against Candida tropicalis Berkout KCCM 50662 after 1 day by twofold broth dilution method; details: Berkout KCCM 50662, 24 h; how it was run: as §1
[3] = system: Pichia kudriavzevii; assay: Antifungal activity against Candida krusei Berkout KCCM 11655 after 1 day by twofold broth dilution method; details: Berkout KCCM 11655, 24 h; how it was run: as §1
[4] = system: Cryptococcus neoformans; assay: Antifungal activity against Cryptococcus neoformans KCCM 50564 after 1 day by twofold broth dilution method; details: KCCM 50564, 24 h; how it was run: as §1
[5] = system: Aspergillus niger; assay: Antifungal activity against Aspergillus niger KCTC 1231 after 2 days by twofold broth dilution method; details: KCTC 1231, 48 h
How it was run: (§2)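 Two-fold broth dilution in modified Sabouraud dextrose broth. Inoculum about 1 × 10⁵ cells/mL. Test agents at final concentrations from 0.2 to 50.0. Incubated at 37 °C, and MIC read after 2 days. Fluconazole and 5-fluorocytosine served as standard agents.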

[6] = system: Aspergillus flavus; assay: Antifungal activity against Aspergillus flavus KCCM 11899 after 2 days by twofold broth dilution method; details: KCCM 11899, 48 h; how it was run: as §2

Row | SMILES | MIC [1] | MIC [2] | MIC [3] | MIC [4] | MIC [5] | MIC [6]
1 | CCOC(=O)c1c(N)oc2c1c(Sc1ccc(OC)cc1)c(O)c1ncncc12 | 12.5 µg/mL (≈ 30.4 µM) | 25 µg/mL (≈ 60.8 µM) | 50 µg/mL (≈ 122 µM) | 12.5 µg/mL (≈ 30.4 µM) | 12.5 µg/mL (≈ 30.4 µM) | 12.5 µg/mL (≈ 30.4 µM)
2 | CCOC(=O)c1c(N)oc2c1c(Sc1ccc(C)cc1)c(O)c1ncncc12 | 3.2 µg/mL (≈ 8.09 µM) | 6.3 µg/mL (≈ 15.9 µM) | 6.3 µg/mL (≈ 15.9 µM) | 3.2 µg/mL (≈ 8.09 µM) | 6.3 µg/mL (≈ 15.9 µM) | 6.3 µg/mL (≈ 15.9 µM)
3 | CCOC(=O)c1c(N)oc2c1c(Sc1ccc(Cl)cc1)c(O)c1ncncc12 | 25 µg/mL (≈ 60.1 µM) | 50 µg/mL (≈ 120 µM) | 50 µg/mL (≈ 120 µM) | 6.3 µg/mL (≈ 15.1 µM) | 3.2 µg/mL (≈ 7.69 µM) | 6.3 µg/mL (≈ 15.1 µM)
4 | CCOC(=O)c1c(N)oc2c1c(Sc1ccc(Br)cc1)c(O)c1ncncc12 | 12.5 µg/mL (≈ 27.2 µM) | 25 µg/mL (≈ 54.3 µM) | 25 µg/mL (≈ 54.3 µM) | 3.2 µg/mL (≈ 6.95 µM) | 6.3 µg/mL (≈ 13.7 µM) | 50 µg/mL (≈ 109 µM)
5 | CCOC(=O)c1c(N)oc2c1c(Sc1ccc(F)c(F)c1)c(O)c1ncncc12 | 3.2 µg/mL (≈ 7.67 µM) | 3.2 µg/mL (≈ 7.67 µM) | 6.3 µg/mL (≈ 15.1 µM) | 6.3 µg/mL (≈ 15.1 µM) | 12.5 µg/mL (≈ 29.9 µM) | 3.2 µg/mL (≈ 7.67 µM)
6 | CCOC(=O)c1c(N)oc2c1c(Sc1ccc(F)cc1)c(O)c1ncncc12 | 6.3 µg/mL (≈ 15.8 µM) | 3.2 µg/mL (≈ 8.01 µM) | 6.3 µg/mL (≈ 15.8 µM) | 3.2 µg/mL (≈ 8.01 µM) | 50 µg/mL (≈ 125 µM) | 12.5 µg/mL (≈ 31.3 µM)
7 | CCOC(=O)c1c(N)oc2c1c(Sc1cccc(Cl)c1)c(O)c1ncncc12 | 50 µg/mL (≈ 120 µM) | 25 µg/mL (≈ 60.1 µM) | 50 µg/mL (≈ 120 µM) | 12.5 µg/mL (≈ 30.1 µM) | 25 µg/mL (≈ 60.1 µM) | 12.5 µg/mL (≈ 30.1 µM)
8 | CCOC(=O)c1c(N)oc2c1c(SCC)c(O)c1ncncc12 | 50 µg/mL (≈ 150 µM) | 25 µg/mL (≈ 75 µM) | 25 µg/mL (≈ 75 µM) | 12.5 µg/mL (≈ 37.5 µM) | 3.2 µg/mL (≈ 9.6 µM) | 6.3 µg/mL (≈ 18.9 µM)
9 | O=C1C(Sc2ccc(F)cc2)=C(Sc2ccc(F)cc2)C(=O)c2ncncc21 | 1.6 µg/mL (≈ 3.88 µM) | 6.3 µg/mL (≈ 15.3 µM) | 12.5 µg/mL (≈ 30.3 µM) | 1.6 µg/mL (≈ 3.88 µM) | 3.2 µg/mL (≈ 7.76 µM) | 3.2 µg/mL (≈ 7.76 µM)
10 | COc1ccc(SC2=C(Sc3ccc(OC)cc3)C(=O)c3ncncc3C2=O)cc1 | 25 µg/mL (≈ 57.3 µM) | 25 µg/mL (≈ 57.3 µM) | 3.2 µg/mL (≈ 7.33 µM) | 6.3 µg/mL (≈ 14.4 µM) | 3.2 µg/mL (≈ 7.33 µM) | 0.8 µg/mL (≈ 1.83 µM)
11 | O=C1C(Sc2ccc(Cl)cc2)=C(Sc2ccc(Cl)cc2)C(=O)c2ncncc21 | 6.3 µg/mL (≈ 14.1 µM) | 12.5 µg/mL (≈ 28.1 µM) | 3.2 µg/mL (≈ 7.19 µM) | 6.3 µg/mL (≈ 14.1 µM) | 1.6 µg/mL (≈ 3.59 µM) | 3.2 µg/mL (≈ 7.19 µM)
12 | O=C1C(Sc2ccc(Br)cc2)=C(Sc2ccc(Br)cc2)C(=O)c2ncncc21 | 6.3 µg/mL (≈ 11.8 µM) | 50 µg/mL (≈ 93.6 µM) | 6.3 µg/mL (≈ 11.8 µM) | 12.5 µg/mL (≈ 23.4 µM) | 3.2 µg/mL (≈ 5.99 µM) | 6.3 µg/mL (≈ 11.8 µM)
13 | Cc1ccc(SC2=C(Sc3ccc(C)cc3)C(=O)c3ncncc3C2=O)cc1 | 12.5 µg/mL (≈ 30.9 µM) | 6.3 µg/mL (≈ 15.6 µM) | 6.3 µg/mL (≈ 15.6 µM) | 50 µg/mL (≈ 124 µM) | 3.2 µg/mL (≈ 7.91 µM) | 3.2 µg/mL (≈ 7.91 µM)
14 | Cc1ccc(SC2=C(Sc3ccc(C)c(C)c3)C(=O)c3ncncc3C2=O)cc1C | 12.5 µg/mL (≈ 28.9 µM) | 12.5 µg/mL (≈ 28.9 µM) | 12.5 µg/mL (≈ 28.9 µM) | 3.2 µg/mL (≈ 7.4 µM) | 25 µg/mL (≈ 57.8 µM) | 12.5 µg/mL (≈ 28.9 µM)
15 | O=C1C(Sc2cccc(F)c2)=C(Sc2cccc(F)c2)C(=O)c2ncncc21 | 6.3 µg/mL (≈ 15.3 µM) | 25 µg/mL (≈ 60.6 µM) | 12.5 µg/mL (≈ 30.3 µM) | 1.6 µg/mL (≈ 3.88 µM) | 25 µg/mL (≈ 60.6 µM) | 25 µg/mL (≈ 60.6 µM)
16 | Cc1cccc(SC2=C(Sc3cccc(C)c3)C(=O)c3ncncc3C2=O)c1 | 3.2 µg/mL (≈ 7.91 µM) | 12.5 µg/mL (≈ 30.9 µM) | 25 µg/mL (≈ 61.8 µM) | 0.8 µg/mL (≈ 1.98 µM) | 1.6 µg/mL (≈ 3.96 µM) | 6.3 µg/mL (≈ 15.6 µM)
17 | O=C1C(Sc2ccccc2)=C(Sc2ccccc2)C(=O)c2ncncc21 | 6.3 µg/mL (≈ 16.7 µM) | 6.3 µg/mL (≈ 16.7 µM) | 6.3 µg/mL (≈ 16.7 µM) | 25 µg/mL (≈ 66.4 µM) | 6.3 µg/mL (≈ 16.7 µM) | 3.2 µg/mL (≈ 8.5 µM)
18 | O=C1C(Sc2ccc(F)c(F)c2)=C(Sc2ccc(F)c(F)c2)C(=O)c2ncncc21 | 12.5 µg/mL (≈ 27.9 µM) | 6.3 µg/mL (≈ 14 µM) | 12.5 µg/mL (≈ 27.9 µM) | 6.3 µg/mL (≈ 14 µM) | 12.5 µg/mL (≈ 27.9 µM) | 1.6 µg/mL (≈ 3.57 µM)
19 | O=C1C(Sc2ccc(F)cc2F)=C(Sc2ccc(F)cc2F)C(=O)c2ncncc21 | 6.3 µg/mL (≈ 14 µM) | 6.3 µg/mL (≈ 14 µM) | 12.5 µg/mL (≈ 27.9 µM) | 1.6 µg/mL (≈ 3.57 µM) | 12.5 µg/mL (≈ 27.9 µM) | 6.3 µg/mL (≈ 14 µM)
20 | O=C1C(Sc2ccccc2F)=C(Sc2ccccc2F)C(=O)c2ncncc21 | 6.3 µg/mL (≈ 15.3 µM) | 6.3 µg/mL (≈ 15.3 µM) | 12.5 µg/mL (≈ 30.3 µM) | 1.6 µg/mL (≈ 3.88 µM) | 12.5 µg/mL (≈ 30.3 µM) | 12.5 µg/mL (≈ 30.3 µM)
21 | O=C1C(Sc2ccc(O)cc2)=C(Sc2ccc(O)cc2)C(=O)c2ncncc21 | 3.2 µg/mL (≈ 7.83 µM) | 3.2 µg/mL (≈ 7.83 µM) | 25 µg/mL (≈ 61.2 µM) | 12.5 µg/mL (≈ 30.6 µM) | 25 µg/mL (≈ 61.2 µM) | 12.5 µg/mL (≈ 30.6 µM)
22 | CCSC1=C(SCC)C(=O)c2ncncc2C1=O | 12.5 µg/mL (≈ 44.6 µM) | 12.5 µg/mL (≈ 44.6 µM) | 6.3 µg/mL (≈ 22.5 µM) | 6.3 µg/mL (≈ 22.5 µM) | 3.2 µg/mL (≈ 11.4 µM) | 6.3 µg/mL (≈ 22.5 µM)
23 | O=C1C(SCCO)=C(SCCO)C(=O)c2ncncc21 | 25 µg/mL (≈ 80 µM) | > 50 µg/mL | 12.5 µg/mL (≈ 40 µM) | 6.3 µg/mL (≈ 20.2 µM) | 25 µg/mL (≈ 80 µM) | 25 µg/mL (≈ 80 µM)
24 | COc1ccc(OC)c2ncncc12 | > 50 µg/mL | > 50 µg/mL | 50 µg/mL (≈ 263 µM) | 50 µg/mL (≈ 263 µM) | 25 µg/mL (≈ 131 µM) | 50 µg/mL (≈ 263 µM)
25 | OC(Cn1cncn1)(Cn1cncn1)c1ccc(F)cc1F [FLUCONAZOLE] | 50 µg/mL (≈ 163 µM) | 6.3 µg/mL (≈ 20.6 µM) | 25 µg/mL (≈ 81.6 µM) | 6.3 µg/mL (≈ 20.6 µM) | 25 µg/mL (≈ 81.6 µM) | 25 µg/mL (≈ 81.6 µM)
26 | Nc1nc(=O)[nH]cc1F [FLUCYTOSINE] | 3.2 µg/mL (≈ 24.8 µM) | 3.2 µg/mL (≈ 24.8 µM) | 6.3 µg/mL (≈ 48.8 µM) | 12.5 µg/mL (≈ 96.8 µM) | 6.3 µg/mL (≈ 48.8 µM) | 6.3 µg/mL (≈ 48.8 µM)
